Rpn11 inh: Rpn11 (human) deubiquitinase inhibition; 360,000 compounds, 0.59% hits; inhibition, % at 20 µM; human 26S proteasome, Ub4-pepOG fluorescence polarization; 20S core pre-blocked with epoxomicin;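 active = inhibition at 20 µM, scaled to each plate's controls, above about 33%, limit read from the data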
Target sequence (O00487 whole entry, looked up): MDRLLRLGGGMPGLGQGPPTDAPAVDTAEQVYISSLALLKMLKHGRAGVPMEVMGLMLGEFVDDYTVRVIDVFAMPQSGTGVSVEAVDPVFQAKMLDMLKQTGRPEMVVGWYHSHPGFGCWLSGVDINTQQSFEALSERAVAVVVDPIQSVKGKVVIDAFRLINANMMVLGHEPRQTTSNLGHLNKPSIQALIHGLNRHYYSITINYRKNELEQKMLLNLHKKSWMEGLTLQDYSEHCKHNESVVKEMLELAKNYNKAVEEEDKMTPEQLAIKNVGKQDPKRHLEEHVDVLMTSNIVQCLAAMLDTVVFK
CSN inh: blocks human CSN-mediated cullin deneddylation. Purified CSN, SCF-Nedd8-OG deneddylation, fluorescence polarization. Q92905. inhibition, % at 12.5 µM. AID 651999. 360,000 compounds, 0.38% hits;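 active = pattern-corrected inhibition above about 35%, with an unprinted fluorescence ratio check between 0.5 and 1.5, limit read from the data, passing the limit was not always enough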;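 note: 0% = enzyme with substrate and 100% = substrate without enzyme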
Target sequence (Q92905 whole entry, looked up, one chain of several): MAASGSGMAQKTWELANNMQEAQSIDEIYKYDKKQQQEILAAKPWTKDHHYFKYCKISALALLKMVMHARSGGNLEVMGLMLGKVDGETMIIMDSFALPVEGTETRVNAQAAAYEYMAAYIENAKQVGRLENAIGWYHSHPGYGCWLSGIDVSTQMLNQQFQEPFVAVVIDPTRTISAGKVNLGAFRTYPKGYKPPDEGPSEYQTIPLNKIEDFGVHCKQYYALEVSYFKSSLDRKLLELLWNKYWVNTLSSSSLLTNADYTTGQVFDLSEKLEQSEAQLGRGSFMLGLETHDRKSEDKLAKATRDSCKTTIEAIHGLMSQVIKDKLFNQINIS
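Material: purified human Csn5 enzyme expressed in HEK293T cells / Medium: Tris buffer pH 7.5, NaCl, DTT, Tween-20, trehalose, ovalbumin / Compound dosing: 12.5 µM single point / Schedule: 90 min incubation of compound, enzyme and substrate at room temperature / Signal: fluorescence polarization of the substrate / Control set: no-enzyme wells high, enzyme-with-substrate wells low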
Myeloid diff 2: myeloid differentiation induction. ER-HoxA9 myeloid progenitors, lysozyme-GFP differentiation, flow cytometry. calls only at 10 µM. 360,000 compounds, 1% hits. AID 624256;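 active = normalized GFP-positive differentiation at or above the plate's own cutoff, the solvent-only control mean plus 3 SD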;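 note: cells exposed to compound for four days before flow analysis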
TPT1 inh: blocks Candida albicans tRNA 2'-phosphotransferase | recombinant caTPT1, FP RNA substrate dephosphorylation | 300,000 compounds, 0.81% hits | inhibition, % at 5 µM;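 active = inhibition above the mean of all tested compounds plus 3 SD, set per screening campaign, cut at about 24% in these data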;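 note: plate controls were DMSO alone for no effect and ferristatin control at 100 nM for full effect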
HNF4A DNA FP: change in binding of human HNF4 alpha to DNA; P41235; activity change, % at 10 µM; HNF4a-FITC DNA binding, fluorescence polarization, 1 h; 360,000 compounds, 0.3% hits; in the data active = activity change above about 30%, passing the limit was not always enough
An asterisk follows results filed as active; i = inactive; x = no result shown; + = active, no number. The list is not random: actives were taken first. Their share in the collection is about 2.3%.

SMILES	Rpn11 inh	CSN inh	Myeloid diff 2	TPT1 inh	HNF4A DNA FP
COc1ccc(Br)cc1CN(C)C(=O)c1ccncc1	-4.7	-1.4	i	3.6	3.1
CCCN1CCN(C(=S)Nc2ccc([N+](=O)[O-])cc2)CC1	-1.5	1.5	+	-1.3	4.6
O=C(CN1CCN(C(=O)CNC(=O)c2ccc3c(c2)OCO3)CC1)Nc1cccc(F)c1	1.2	1.9	i	x	-3.1
CCOC(=O)c1ccc(NC(=O)c2ncn3c2C(=O)NC[C@H]3C)cc1	-2.0	3.7	i	x	-6.1
COc1ccc(S(=O)(=O)NC2CC2)cc1Br	4.9	-1.9	+	1.7	2.3
CCOC(=O)C1=C(c2ccccc2)N(C)C(=O)NC1c1ccc(OC(F)F)c(OC)c1 (stereo unspecified)	-3.0	6.0	+	0.9	-0.9
O=C(O)CCc1ccc(-c2ccc(Br)cc2)n1-c1ccc(O)cc1	-3.0	38.9*	i	x	2.4
COCCOC(=O)c1cc(C(=O)c2cc(F)ccc2O)coc1=N	8.7	8.6	+	9.9	2.2
CCCN(CC(=O)Nc1ccccc1C)C(=O)C1CCCN(C(=O)c2ccc(Cl)cc2)C1 (stereo unspecified)	1.7	1.0	+	x	-0.4
COc1ccc(C2NCCc3c2[nH]c2ccccc32)cc1COc1ccc(F)cc1 (stereo unspecified)	3.1	7.8	+	-4.9	3.3
Cc1ccccc1C(=O)Nc1ccc(N2CCN(C)CC2)nc1	7.0	1.4	+	-2.5	-0.8
O=C1/C(=C/c2ccccc2)CCc2ccc(Cl)nc21	5.8	8.7	x	x	-2.1
CC1CCCCC1NC(=O)C1CCC(CNc2c(N3CCCCC3)c(=O)c2=O)CC1 (stereo unspecified)	1.2	8.2	i	6.2	-0.2
Nc1cc2c(cc1N)-c1ccccc1C2	-1.6	2.7	+	x	2.8
CN(C)c1ccc(-n2cccc2/C=C/[N+](=O)[O-])cc1	-2.2	-5.3	i	-2.9	6.4
Cc1nc(Nc2ccc(S(=O)(=O)N3CCCCC3C)cc2)c2nnn(Cc3ccccc3)c2n1 (stereo unspecified)	2.3	2.4	+	-1.2	0.8
O=C(O)CSc1nc2ccc(Br)cc2[nH]1	1.8	69.6*	i	x	4.0
COc1cccc(-c2nn(-c3ccccc3)cc2CN(C)C(C)c2ccon2)c1 (stereo unspecified)	-2.3	1.4	i	-0.2	-0.4
CC(=O)Oc1ccccc1Cn1c(C)c(C(=O)NCc2ccccc2C(F)(F)F)sc1=O	1.4	0.7	i	x	3.8
COc1ccccc1OCC(=O)Nc1ccc(-c2nnc(-c3ccco3)o2)cc1	5.5	3.0	i	1.5	-1.8
NC(=O)c1nsc(C(=O)N(CC(=O)NC2CCCC2)Cc2ccc3c(c2)OCO3)c1N	-4.9	-1.9	i	0.1	-1.1
Cc1ccc2c(COC(=O)C3CSC4(C)CCC(=O)N34)cc(=O)oc2c1C (stereo unspecified)	-5.0	1.9	i	x	0.9
Cc1cc(C)n2c(NC3CCCCC3)c(CC(C)C)nc2n1	x	-0.6	i	x	108.0*
CCOC(=O)C1Nc2ccccc2C2C(O)C(O)CC12 (stereo unspecified)	-102.8	-42.0	+	-21.0	-74.0
Oc1oc(-c2ccccc2)nc1C=Nc1ccccc1	4.4	1.5	i	2.7	2.0
SMILES	Rpn11 inh	CSN inh	Myeloid diff 2	TPT1 inh	HNF4A DNA FP
CCCCNC(=O)c1nc(C2CCN(S(=O)(=O)c3ccc(C(F)(F)F)cc3)CC2)oc1-c1ccccc1	x	-1.0	i	x	2.0
CCOC(=O)c1c(C)c(C(=O)NCc2ccco2)c(C)n1C	2.5	-2.6	i	19.2	0.4
Nc1nc(-c2ccc3c(c2)NC(=O)CO3)cs1	5.8	-1.5	i	4.0	2.1
Cc1ccc2c(c1)N(Cc1cccc(C#N)c1)C=NS2(=O)=O	-6.0	99.7*	i	-2.1	-1.8
O=C1NC[C@@H](CCCCN2C[C@H](Cc3ccc(O)cc3)N(CCc3ccccc3)C(=O)C2=O)N(CCc2ccc(O)cc2)C1=O	x	-6.0	i	x	-2.4
COc1ccc(CN2C(=NC(=O)C3CC3)SC3CS(=O)(=O)CC32)cc1OC (stereo unspecified)	1.8	-0.1	+	1.7	0.5
COc1ccc(C2=Nn3c(nnc3C3CCCCC3)SC2)cc1OC	0.3	1.0	+	-1.6	-0.8
O=C(CSc1nc2ccccc2c(=O)n1Cc1ccco1)c1ccccc1	-1.2	6.8	i	0.5	3.3
Cc1cc(C(=O)O)ccc1-c1ccc(/C=C2\SC(=O)N(CC(=O)Nc3ccc4c(c3)OCO4)C2=O)o1	17.6	31.3	i	x	36.4*
COc1cc(OC)cc(C(=O)N2CCN(c3ccc(N4CCOCC4)nn3)CC2)c1	-3.5	-1.3	i	2.0	2.8
CC(C)C(NC(=O)c1ccc(F)cc1)C(=O)NC1(C)CCS(=O)(=O)C1 (stereo unspecified)	2.1	-0.9	i	x	-0.6
Cc1nc2c(sc(=S)n2Cc2ccco2)c(=O)n1CC(=O)Nc1cc(F)ccc1F	1.7	5.0	i	-3.4	-6.6
Cc1ccc(S(=O)(=O)Nc2ccc(N3CCN(C)CC3)nc2)cc1	-7.5	7.5	+	-17.4	-2.2
COc1ccc(OCCOc2ccc(/C=C3\C(=N)N4N=C(C)SC4=NC3=O)cc2)cc1	32.3	45.5*	i	x	-10.4
O=C(c1ccc(Cl)s1)N1CCCC1	0.3	3.4	+	1.7	-0.3
Cc1ccc(S(=O)(=O)N2[C@H](c3ccccc3)CC(=O)[C@@H]3CN(S(=O)(=O)c4ccccc4)[C@H](c4ccccc4)C[C@@H]32)cc1	1.1	4.8	i	x	-2.6
O=C(Nc1ccccc1C(=O)O)c1ccc2c(c1)C(=O)N(c1cccc([N+](=O)[O-])c1)C2=O	8.7	2.6	i	-2.3	2.1
CNc1ccc2c3c(cccc13)C(=O)N(C)C2=O	-247.4	-73.6	+	-62.6	-91.0
O=[N+]([O-])/C(C(=C(Cl)Cl)N1CCN(Cc2ccccc2)CC1)=C1\NCCN1Cc1ccc(Cl)nc1	3.8	0.8	i	-11.3	-2.8
Cc1ccc(C)c(NC(=O)COC(=O)CCC(=O)c2cccs2)c1	-3.7	-11.2	+	-0.2	-1.9
Cc1nc(SCC(=O)N(C)C2CCS(=O)(=O)C2)c2ccccc2n1 (stereo unspecified)	-5.5	-2.0	i	x	-2.9
COC(=O)c1ccc(CNC(=O)c2ccc(S(=O)(=O)N3CCCC(C)C3)cc2)cc1 (stereo unspecified)	-4.3	-0.8	i	x	-1.0
COc1ccc(OC)c(NC(=O)C2(C)CCN2C(=O)C(C)(C)c2ccccc2)c1 (stereo unspecified)	-0.5	-2.6	i	x	0.6
CCn1c(SCC(=O)N/N=C/c2ccc(C)o2)nnc1-c1ccc(C(C)(C)C)cc1	-4.7	-14.7	+	-0.6	-4.2

Screens: PubChem, several laboratories
